Measurements published in ChEMBL document CHEMBL1126647, “Fluorine-18-labeled progestin ketals: synthesis and target tissue uptake selectivity of potential imaging agents for receptor-positive breast tumors” (J Med Chem, 1993).

Key:
[1] = molecular target: T1, Mineralocorticoid receptor (Rattus norvegicus) (UniProt P22199); test: Relative binding affinity (RBA) for mineralocorticoid receptor compared to aldosterone
T1 sequence (whole entry): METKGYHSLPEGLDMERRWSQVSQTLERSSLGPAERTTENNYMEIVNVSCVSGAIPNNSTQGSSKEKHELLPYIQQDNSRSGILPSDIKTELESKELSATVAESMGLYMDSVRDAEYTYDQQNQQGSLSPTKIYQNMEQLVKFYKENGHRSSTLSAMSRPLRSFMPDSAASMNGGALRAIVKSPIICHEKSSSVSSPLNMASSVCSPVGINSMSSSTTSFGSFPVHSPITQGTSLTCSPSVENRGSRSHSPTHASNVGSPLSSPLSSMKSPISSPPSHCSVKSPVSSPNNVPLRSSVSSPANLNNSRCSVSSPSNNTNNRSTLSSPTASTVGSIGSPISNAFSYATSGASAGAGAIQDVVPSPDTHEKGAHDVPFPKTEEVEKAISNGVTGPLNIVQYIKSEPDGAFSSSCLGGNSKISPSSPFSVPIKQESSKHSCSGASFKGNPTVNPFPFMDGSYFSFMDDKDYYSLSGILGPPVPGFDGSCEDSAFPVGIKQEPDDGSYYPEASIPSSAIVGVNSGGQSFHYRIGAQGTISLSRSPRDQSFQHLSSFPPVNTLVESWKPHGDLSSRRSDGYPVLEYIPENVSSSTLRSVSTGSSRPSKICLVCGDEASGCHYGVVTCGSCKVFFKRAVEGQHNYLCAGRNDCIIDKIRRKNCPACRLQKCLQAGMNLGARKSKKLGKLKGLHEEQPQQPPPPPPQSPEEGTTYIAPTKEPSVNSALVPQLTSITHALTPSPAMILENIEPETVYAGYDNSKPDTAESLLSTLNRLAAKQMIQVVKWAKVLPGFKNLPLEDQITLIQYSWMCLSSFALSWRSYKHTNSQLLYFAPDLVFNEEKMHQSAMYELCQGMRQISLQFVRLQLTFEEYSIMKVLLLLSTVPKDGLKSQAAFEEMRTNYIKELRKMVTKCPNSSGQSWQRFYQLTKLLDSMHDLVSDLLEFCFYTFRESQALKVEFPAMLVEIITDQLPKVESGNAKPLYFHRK

[2] = molecular target: T2, Progesterone receptor (Rattus norvegicus) (UniProt Q63449); test: Relative binding affinity for progesterone receptor compared to R5020
T2 sequence (whole entry): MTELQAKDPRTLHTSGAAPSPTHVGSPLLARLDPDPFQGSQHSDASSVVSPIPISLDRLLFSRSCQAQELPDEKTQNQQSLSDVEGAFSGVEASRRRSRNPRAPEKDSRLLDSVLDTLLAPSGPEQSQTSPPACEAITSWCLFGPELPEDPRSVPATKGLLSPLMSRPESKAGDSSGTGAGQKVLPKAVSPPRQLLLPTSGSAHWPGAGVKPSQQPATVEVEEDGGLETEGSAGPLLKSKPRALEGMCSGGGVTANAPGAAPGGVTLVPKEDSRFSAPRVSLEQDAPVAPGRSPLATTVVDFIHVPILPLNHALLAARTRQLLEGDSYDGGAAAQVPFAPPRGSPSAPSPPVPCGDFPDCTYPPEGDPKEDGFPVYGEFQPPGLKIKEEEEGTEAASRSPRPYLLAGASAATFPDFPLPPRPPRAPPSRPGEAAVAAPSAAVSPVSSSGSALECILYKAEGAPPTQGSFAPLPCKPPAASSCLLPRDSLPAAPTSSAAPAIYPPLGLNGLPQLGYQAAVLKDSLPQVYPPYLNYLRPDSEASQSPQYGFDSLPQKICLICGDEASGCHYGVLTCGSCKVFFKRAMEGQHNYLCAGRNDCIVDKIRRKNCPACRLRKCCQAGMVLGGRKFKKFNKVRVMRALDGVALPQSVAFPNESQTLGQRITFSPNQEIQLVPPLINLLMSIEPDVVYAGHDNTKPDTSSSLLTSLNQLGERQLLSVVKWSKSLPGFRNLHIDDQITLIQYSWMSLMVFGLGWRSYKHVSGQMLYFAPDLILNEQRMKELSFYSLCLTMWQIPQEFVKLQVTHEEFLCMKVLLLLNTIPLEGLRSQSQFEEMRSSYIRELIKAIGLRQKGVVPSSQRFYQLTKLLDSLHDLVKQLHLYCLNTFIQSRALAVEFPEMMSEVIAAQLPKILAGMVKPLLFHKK

[3] = Partition coefficient (logP); format: physicochemical; conditions: octanol/water
Method in brief: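 Octanol/water partition measured as log P by the Minick method. For some reference progestins, log P was also measured by shake flask.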

[4] = molecular target: T2, Progesterone receptor (Rattus norvegicus); test: Tissue distribution in kidney 1 hr after [18F]4 injection into estrogen-primed immature rats at normal dose; format: functional, tissue-based
Method in brief: (§1)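 Female Sprague-Dawley rats, 23 days old, primed with estradiol 5 μg s.c. in 20% ethanol/sunflower oil on two days and used 24 h later. Under ether, they received 51 μCi tracer (30 Ci/mmol) iv via the tail vein in 0.1 mL 10% ethanol/saline. Killed by decapitation at 1 h; tissues weighed and gamma-counted. Results as %ID/g or tissue ratios, mean ± SD, n = 5.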

[5] = molecular target: T2, Progesterone receptor (Rattus norvegicus); test: Tissue distribution in uterus/muscle 1 hr after [18F]4 injection into estrogen-primed immature rats at normal dose; format: functional, tissue-based; method in brief: as §1
[6] = molecular target: T2, Progesterone receptor (Rattus norvegicus); test: Tissue distribution in muscle 1 hr after [18F]4 injection into estrogen-primed immature rats at normal dose; format: functional, tissue-based; method in brief: as §1
[7] = molecular target: T2, Progesterone receptor (Rattus norvegicus); test: Tissue distribution in uterus 1 hr after [18F]4 injection into estrogen-primed immature rats at normal dose; format: functional, tissue-based; method in brief: as §1

| Compound | relative binding affinity (RBA) [1] | relative binding affinity (RBA) [2] | logP [3] | Injected dose/g [4] [%] | Injected dose/g [5] [%] | Injected dose/g [6] [%] | Injected dose/g [7] [%] |
| --- | --- | --- | --- | --- | --- | --- | --- |
| CCC(=O)[C@@]1(C)CC[C@H]2[C@@H]3CCC4=CC(=O)CCC4=C3CC[C@@]21C [PROMEGESTONE] | 0.93 | 100 | 4.05 |  |  |  |  |
| CC(=O)[C@H]1CC[C@H]2[C@@H]3CCC4=CC(=O)CC[C@]4(C)[C@H]3CC[C@]12C |  | 13 |  |  |  |  |  |
| CC[C@@H]1C[C@H]2[C@@H]3CCC4=CC(=O)CC[C@@H]4[C@H]3CC[C@]2(C)[C@H]1C(=O)CO | 0.92 | 200 | 4.01 |  |  |  |  |
| C[C@]1(c2ccc(F)cc2)O[C@@H]2CC3C4CCC5=CC(=O)CC[C@@H]5C4CC[C@]3(C)[C@]2(C(=O)CO)O1 (stereo partly specified) |  | 1.3 | 4.84 |  |  |  |  |
| CC[C@@H]1C[C@H]2[C@@H]3CCC4=CC(=O)CC[C@@H]4[C@H]3CC[C@]2(C)[C@H]1C(=O)CF | 3.2 | 700 | 4.66 | 1.05 | 16 | 0.42 | 6.43 |
